The target in the assay is Integrin alpha-IIb/beta-3 (Homo sapiens, UniProt P08514+P05106). The assay is described as follows: Inhibition of platelet aggregation as the concentration necessary to inhibit the change in light. In outline: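 Human gel-filtered platelets at 2 × 10^8/mL were mixed with 0.1 mg/mL human fibrinogen, 1 mM CaCl2 and compound, then aggregated with 10 µM ADP. Light transmittance was compared between control and treated samples.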

pIC50: −log10 of the molar value. Bridge positions count the residues as written; N and C are the ends. Peptide text beside a SMILES is read from it.

Integrin alpha-IIb/beta-3, sequence (P05106 27-788 limits assumed): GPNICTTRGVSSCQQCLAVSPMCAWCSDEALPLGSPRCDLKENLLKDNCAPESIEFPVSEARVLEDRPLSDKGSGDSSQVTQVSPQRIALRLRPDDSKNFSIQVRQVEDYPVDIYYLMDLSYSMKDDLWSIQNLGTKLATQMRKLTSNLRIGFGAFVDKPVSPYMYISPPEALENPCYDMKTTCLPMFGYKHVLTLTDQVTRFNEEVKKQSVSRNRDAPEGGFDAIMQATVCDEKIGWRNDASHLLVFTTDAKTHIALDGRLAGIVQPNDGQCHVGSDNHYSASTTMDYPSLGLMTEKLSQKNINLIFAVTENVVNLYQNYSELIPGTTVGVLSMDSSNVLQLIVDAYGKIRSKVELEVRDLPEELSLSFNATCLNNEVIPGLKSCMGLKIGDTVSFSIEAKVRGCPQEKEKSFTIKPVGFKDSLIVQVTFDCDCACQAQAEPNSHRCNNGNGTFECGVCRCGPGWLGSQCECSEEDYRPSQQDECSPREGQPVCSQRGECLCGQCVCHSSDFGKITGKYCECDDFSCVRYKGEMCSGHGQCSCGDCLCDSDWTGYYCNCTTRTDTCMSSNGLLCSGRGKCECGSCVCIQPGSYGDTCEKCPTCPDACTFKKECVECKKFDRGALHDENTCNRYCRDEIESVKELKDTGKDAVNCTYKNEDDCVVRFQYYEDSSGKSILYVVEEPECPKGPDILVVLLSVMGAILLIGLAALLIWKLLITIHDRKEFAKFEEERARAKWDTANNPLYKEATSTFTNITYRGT
Integrin alpha-IIb/beta-3, sequence (P08514 32-887 limits assumed): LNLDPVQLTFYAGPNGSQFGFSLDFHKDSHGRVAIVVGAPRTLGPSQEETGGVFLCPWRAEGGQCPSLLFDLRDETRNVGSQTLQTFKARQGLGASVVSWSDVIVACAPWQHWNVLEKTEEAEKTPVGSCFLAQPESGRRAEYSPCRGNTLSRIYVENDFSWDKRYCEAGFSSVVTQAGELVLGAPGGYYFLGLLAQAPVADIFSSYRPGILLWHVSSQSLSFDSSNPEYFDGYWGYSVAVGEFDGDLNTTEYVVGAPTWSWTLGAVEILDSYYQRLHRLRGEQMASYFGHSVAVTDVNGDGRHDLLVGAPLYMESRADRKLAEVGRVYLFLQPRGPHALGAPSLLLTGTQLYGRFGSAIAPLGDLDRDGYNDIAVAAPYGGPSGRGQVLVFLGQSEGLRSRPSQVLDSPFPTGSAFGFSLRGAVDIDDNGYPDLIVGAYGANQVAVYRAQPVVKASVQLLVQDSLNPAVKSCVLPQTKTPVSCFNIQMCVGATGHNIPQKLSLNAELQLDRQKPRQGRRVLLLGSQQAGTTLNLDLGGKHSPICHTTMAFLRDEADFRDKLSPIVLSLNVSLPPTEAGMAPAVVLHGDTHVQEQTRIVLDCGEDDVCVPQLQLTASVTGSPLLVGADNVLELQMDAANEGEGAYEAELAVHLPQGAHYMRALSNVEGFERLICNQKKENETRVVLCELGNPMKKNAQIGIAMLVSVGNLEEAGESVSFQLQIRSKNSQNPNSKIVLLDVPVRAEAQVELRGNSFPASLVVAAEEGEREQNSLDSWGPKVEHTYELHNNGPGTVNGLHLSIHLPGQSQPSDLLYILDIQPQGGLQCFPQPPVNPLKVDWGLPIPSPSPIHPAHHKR
Integrin alpha-IIb/beta-3, sequence (P08514 891-1039 limits assumed): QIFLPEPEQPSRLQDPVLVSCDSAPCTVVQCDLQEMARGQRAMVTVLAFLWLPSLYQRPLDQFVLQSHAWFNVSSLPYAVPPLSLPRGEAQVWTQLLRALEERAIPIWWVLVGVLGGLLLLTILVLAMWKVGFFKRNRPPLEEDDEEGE

With `CCCCC(=O)N[C@@H](Cc1ccc(OCCCCC2CCNCC2)cc1)C(=O)O` [(S)-2-Pentanoylamino-3-[4-(4-piperidin-4-yl-butoxy)-phenyl]-propionic acid], the pIC50 was 7.33.

Take `NCCCCCCCCOc1ccc(C[C@H](NC(=O)OCc2ccccc2)C(=O)O)cc1` [3-[4-(8-Amino-octyloxy)-phenyl]-2-benzyloxycarbonylamino-propionic acid]: the pIC50 was 4.42.

As to `CC(C)(C)CC(C)(C)NCCCOc1ccc(C[C@H](NC(=O)OCc2ccccc2)C(=O)O)cc1` [(S)-2-Benzyloxycarbonylamino-3-{4-[3-(1,1,3,3-tetramethyl-butylamino)-propoxy]-phenyl}-propionic acid], the pIC50 was < 4.00.

In turn, `CC(C)(C)NCCCOc1ccc(C[C@H](NC(=O)OCc2ccccc2)C(=O)O)cc1` [(S)-2-Benzyloxycarbonylamino-3-[4-(3-tert-butylamino-propoxy)-phenyl]-propionic acid] had a pIC50 of 4.55.

For `CC(=O)N[C@@H](Cc1ccc(OCCCCCCN)cc1)C(=O)O` [(S)-2-Acetylamino-3-[4-(6-amino-hexyloxy)-phenyl]-propionic acid], the pIC50 was 4.74.

`CN1CCN(CCCOc2ccc(C[C@H](NC(=O)OCc3ccccc3)C(=O)O)cc2)CC1` [(S)-2-Benzyloxycarbonylamino-3-{4-[3-(4-methyl-piperazin-1-yl)-propoxy]-phenyl}-propionic acid] gave a pIC50 of 5.28.

`O=C(N[C@@H](Cc1ccc(OC/C=C/CC2CCNCC2)cc1)C(=O)O)OCc1ccccc1` [(S)-2-Benzyloxycarbonylamino-3-[4-((E)-4-piperidin-4-yl-but-2-enyloxy)-phenyl]-propionic acid] had a negative-log IC50 (pIC50) of 6.62.

In turn, `CCCC(=O)N[C@@H](Cc1ccc(OCCCCCCN)cc1)C(=O)O` [(S)-3-[4-(6-Amino-hexyloxy)-phenyl]-2-butyrylamino-propionic acid] had a negative logarithm of the IC50 (pIC50) of 5.24.

In turn, `O=C(CCc1ccccc1)N[C@@H](Cc1ccc(OCCCCC2CCNCC2)cc1)C(=O)O` [(S)-2-(3-Phenyl-propionylamino)-3-[4-(4-piperidin-4-yl-butoxy)-phenyl]-propionic acid] gave a negative-log IC50 (pIC50) of 7.00.

`O=C(O)[C@H](Cc1ccc(OCCCCC2CCNCC2)cc1)NS(=O)(=O)/C=C/c1ccccc1` [(S)-2-((E)-2-Phenyl-ethenesulfonylamino)-3-[4-(4-piperidin-4-yl-butoxy)-phenyl]-propionic acid]: the pIC50 is 7.37.

Take `O=C(O)[C@H](Cc1ccc(OCCCCC2CCNCC2)cc1)NS(=O)(=O)c1cccs1` [(S)-3-[4-(4-Piperidin-4-yl-butoxy)-phenyl]-2-(thiophene-2-sulfonylamino)-propionic acid]: the negative-log IC50 (pIC50) is 7.82.

In the case of `O=C(N[C@@H](Cc1ccc(OCCCCN2CCNCC2)cc1)C(=O)O)OCc1ccccc1` [(S)-2-Benzyloxycarbonylamino-3-[4-(4-piperazin-1-yl-butoxy)-phenyl]-propionic acid], the negative logarithm of the IC50 (pIC50) was 6.30.

The molecule `CCC(=O)N[C@@H](Cc1ccc(OCCCCC2CCNCC2)cc1)C(=O)O` [(S)-3-[4-(4-Piperidin-4-yl-butoxy)-phenyl]-2-propionylamino-propionic acid] had a pIC50 of 6.98.

In turn, `CC(=O)N[C@H]1CSSC[C@@H](C(=O)O)NC(=O)[C@H](CC(=O)O)NC(=O)CNC(=O)[C@H](CCCNC(=N)N)NC1=O` [(4S,7R,13R,16S)-16-Acetylamino-7-carboxymethyl-13-(3-guanidino-propyl)-6,9,12,15-tetraoxo-1,2-dithia-5,8,11,14-tetraaza-cycloheptadecane-4-carboxylic acid] (Ac-CRGDC-OH; disulfide 1-5) gave a negative-log IC50 (pIC50) of 6.17.

On to `CS(=O)(=O)N[C@@H](Cc1ccc(OCCCCC2CCNCC2)cc1)C(=O)O` [(S)-2-Methanesulfonylamino-3-[4-(4-piperidin-4-yl-butoxy)-phenyl]-propionic acid], for which the pIC50 was 7.20.

Consider `NCCCCCCOc1ccc(C[C@H](NC(=O)c2ccccc2)C(=O)O)cc1` [(S)-3-[4-(6-Amino-hexyloxy)-phenyl]-2-benzoylamino-propionic acid], for which the pIC50 is 5.00.

In turn, `O=C(O)[C@H](Cc1ccc(OCCCCC2CCNCC2)cc1)NS(=O)(=O)CCc1ccccc1` [(S)-2-(2-Phenyl-ethanesulfonylamino)-3-[4-(4-piperidin-4-yl-butoxy)-phenyl]-propionic acid] gave a pIC50 of 7.54.

Molecule `NCCCCCCOc1ccc(C[C@H](NS(=O)(=O)Cc2ccccc2)C(=O)O)cc1` showed a negative-log IC50 (pIC50) of 5.72.

`CCCCS(=O)(=O)N[C@H](CC(=O)O)Cc1ccc(OCCCCC2CCNCC2)cc1` [(S)-3-(Butane-1-sulfonylamino)-4-[4-(4-piperidin-4-yl-butoxy)-phenyl]-butyric acid] showed a pIC50 of 6.85.

`CCCS(=O)(=O)N[C@@H](Cc1ccc(OCCCCC2CCNCC2)cc1)C(=O)O` [(S)-3-[4-(4-Piperidin-4-yl-butoxy)-phenyl]-2-(propane-1-sulfonylamino)-propionic acid] showed a negative logarithm of the IC50 (pIC50) of 7.64.

For the molecule `O=C(N[C@@H](Cc1ccc(OCCCC2CCNCC2)cc1)C(=O)O)OCc1ccccc1` [(S)-2-Benzyloxycarbonylamino-3-[4-(3-piperidin-4-yl-propoxy)-phenyl]-propionic acid], the pIC50 was 5.21.

Regarding `CC(=O)N[C@@H](Cc1ccc(OCCCCC2CCNCC2)cc1)C(=O)O` [(S)-2-Acetylamino-3-[4-(4-piperidin-4-yl-butoxy)-phenyl]-propionic acid], the pIC50 was 6.30.

Consider `O=C(N[C@@H](Cc1ccc(OCCCCCN2CCNCC2)cc1)C(=O)O)OCc1ccccc1` [(S)-2-Benzyloxycarbonylamino-3-[4-(5-piperazin-1-yl-pentyloxy)-phenyl]-propionic acid], for which the negative logarithm of the IC50 (pIC50) was 5.96.

Regarding `N=C(N)NCCC[C@H](N)C(=O)NCC(=O)N[C@@H](CC(=O)O)C(=O)N[C@@H](Cc1c[nH]c2ccccc12)C(=O)O` [2-[1-[1-amino-4-amino(imino)methylamino-(1S)-butylcarboxamidomethylcarboxamido]-2-carboxy-(1S)-ethylcarboxamido]-3-(1H-3-indolyl)-(2S)-propanoic acid] (H-RGDW-OH), the pIC50 is 5.77.

As to `O=C(N[C@@H](Cc1ccc(OCCCc2ccccc2)cc1)C(=O)O)OCc1ccccc1`, the pIC50 is < 3.00.

Molecule `CCCCCC(=O)N[C@@H](Cc1ccc(OCCCCCCN)cc1)C(=O)O` had a pIC50 of 5.30.

Regarding `O=C(O)[C@H](Cc1ccc(OCCCCC2CCNCC2)cc1)NS(=O)(=O)c1ccccc1` [(S)-2-Benzenesulfonylamino-3-[4-(4-piperidin-4-yl-butoxy)-phenyl]-propionic acid], the pIC50 is 7.74.

Regarding `CCCCS(=O)(=O)N[C@H](CC(=O)O)Cc1ccc(OCCCC2CCNCC2)cc1` [(S)-3-(Butane-1-sulfonylamino)-4-[4-(3-piperidin-4-yl-propoxy)-phenyl]-butyric acid], the pIC50 was 6.22.

In general, pIC50 refers to the negative decadic logarithm of the IC50, by convention in mol/L. Low values mean a large IC50, high ones a small IC50.

Source of the values: BindingDB's records for doi:10.1021/jm00042a007 (Merck Research Laboratories, 1994).
